We go through 32 compounds from ChEMBL document CHEMBL2434891, “Design, synthesis, and in vitro cancer cell growth inhibition evaluation and antimalarial testing of trioxanes installed in cyclic 2-enoate substructures” (Eur J Med Chem, 2013).

One assay concerns L6. The assay is described as follows: Cytotoxicity against rat L6 cells after 70 hrs by alamar blue assay. The following applies: L6, 70 h.
The next assay deals with Plasmodium falciparum. The assay is described as follows: Antimalarial activity against erythrocytic stage of Plasmodium falciparum NF54 infected in RBC after 48 hrs by [3H]-hypoxanthine incorporation assay. In kind it is functional, organism-based.
The next assay concerns MV4-11. Description: Antiproliferative activity against human MV4-11 cells after 72 hrs by MTT assay. In kind it is functional, cell-based. The following applies: MV4-11, 72 h. A general note: Tetrazolium dyes change colour on reduction, which living cells bring about.
Assay [1] is described as follows: Binding affinity to hemin assessed as hemin-induced oxidative damage in 0.1 M tris buffer at pH 9 at 25 to 500 uM after 2 hrs by UV-vis absorption spectroscopy in presence of methylene blue. In a few lines: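 Methylene blue (10 µM) used as substrate for heme-catalysed oxidation. Compound incubated 2 h at 37 °C with hemin (6 µM) and methylene blue in 60% 0.1 M Tris buffer (pH 9.0) and 40% DMSO. Mixture absorbance then read by UV–vis spectrophotometry.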

Assay [2] is described as follows: Binding affinity to hemin assessed as complexation of hemin-endoperoxides in 0.1 M tris buffer at pH 9 at 25 to 500 uM after 24 hrs by UV-vis absorption spectroscopy. In a few lines: (§1)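 Hemin held at 6 µM with compound at 0–500 µM in 60% 0.1 M Tris buffer (pH 9.0) and 40% DMSO. Mixtures incubated 12 h or 24 h.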
Assay [3] in a line: Binding affinity to hemin assessed as complexation of hemin-endoperoxides in 0.1 M tris buffer at pH 9 at 25 to 500 uM after 12 hrs by UV-vis absorption spectroscopy. The gist of the method: as §1
The next assay has as its system BALB/3T3. The assay is described as follows: Cytotoxicity against mouse BALB/3T3 cells after 72 hrs by SRB assay. In kind it is cell-based. As to conditions: BALB/3T3, 72 h. The gist of the method: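 Adherent cells grown at 37 °C and 5% CO2. A549 and HCT116 were in RPMI 1640/OptiMEM (50:50) with 5% FBS; BALB/3T3 in Dulbecco medium with 10% FBS and pyruvate. Seeded at 1×10^4/well 24 h before dosing, then 72 h at 10–0.01 µg/mL final. Fixed with cold 50% TCA, stained with 0.4% SRB, dye extracted in 10 mM Tris, read at 540 nm.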
In general terms: Sulforhodamine B stains cellular protein and so reports cell mass.

For a further assay, the system named is A549. Description: Cytotoxicity against human A549 cells after 72 hrs by SRB assay. In kind it is functional, cell-based. The following applies: A549, 72 h. In a few lines:
(§2)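 Adherent cells grown at 37 °C and 5% CO2. Seeded at 1×10^4/well 24 h before dosing, then 72 h at 10–0.01 µg/mL final. Fixed with cold 50% TCA, stained with 0.4% SRB, dye extracted in 10 mM Tris, read at 540 nm.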

The subject of a further assay is HCT-116. Description: Cytotoxicity against human HCT116 cells after 72 hrs by SRB assay. As to conditions: HCT-116, 72 h. In kind it is functional, cell-based. The gist of the method:
as §2

pIC50: −log10 of the molar value. Converted amounts (≈) assume the structure as drawn. The source made the active and inactive calls. The calls are words filed in the database; no cut-off is given here.

Turning to `COc1ccc(C2O[C@]34CC(c5ccccc5)(c5ccccc5)OC(=O)C3=C[C@@]2(C)OO4)cc1` (stereo partly drawn), the 50% inhibitory concentration (IC50) with L6 is 1.9 µg/mL (≈ 4.16 µM); in the assay with Plasmodium falciparum it was 4.2 µg/mL (≈ 9.2 µM). The pIC50 in the assay with MV4-11 was 5.42.

For the compound `COc1ccc(C2C[C@]34OO[C@](C)(C=C3C(=O)O2)C(c2ccc([N+](=O)[O-])cc2)O4)cc1OC` (stereo partly drawn), the outcome in assay [1], in [2] and in [3] was Active. Further, the pIC50 in the assay with BALB/3T3 is 5.14; in the assay on A549, 5.11; with HCT-116, 5.17; with MV4-11, 6.04.

With `CC(C)(C)OC(=O)N1C(=O)C2=C[C@@]3(C)OO[C@]2(CC1c1ccc(Cl)cc1)OC3c1ccccc1` (stereo partly drawn), the pIC50 in the assay on BALB/3T3 was 5.26; in the assay with A549, 5.18; in the assay with HCT-116, 5.22; with MV4-11 it was 6.29.

`COc1ccc(C2O[C@]34CC(c5ccc(C(F)(F)F)cc5)OC(=O)C3=C[C@@]2(C)OO4)cc1` (stereo partly drawn): the pIC50 in the assay on MV4-11 was 5.32.

Consider `COc1ccc(C2C[C@]34OO[C@](C)(C=C3C(=O)O2)C(c2ccc([N+](=O)[O-])cc2)O4)cc1` (stereo partly drawn), for which the pIC50 with BALB/3T3 is 5.13; in the assay with A549 it was 5.07; in the assay with HCT-116, 5.13; in the assay on MV4-11 it was 6.13.

`CC(C)(C)OC(=O)N1C(=O)C2=C[C@@]3(C)OO[C@]2(CC1c1ccc(Cl)cc1)OC3c1ccc([N+](=O)[O-])cc1` (stereo partly drawn): the half-inhibitory concentration (IC50) in the assay with L6 was found to be 1.16 µg/mL (≈ 2.19 µM); in the assay with Plasmodium falciparum, 1.97 µg/mL (≈ 3.72 µM). Further, the pIC50 with BALB/3T3 was 5.18; in the assay with A549, 5.21; in the assay on HCT-116, 5.26; with MV4-11, 6.30.

Compound `COC(=O)C1=C[C@]23CCCC[C@@H]2O[C@@]1(C)OO3` had a pIC50 with MV4-11 of 5.09.

Take `COc1ccc(C2O[C@]34CC(c5ccc(Cl)cc5)OC(=O)C3=C[C@@]2(C)OO4)cc1` (stereo partly drawn): the pIC50 in the assay with MV4-11 was 5.37. This pIC50 lies 0.28 log units higher than the previous one.

Take `COc1ccc(C2O[C@]34CCCC(=O)C3=C[C@@]2(C)OO4)cc1` (stereo partly drawn): the half-maximal inhibitory concentration (IC50) is 4.5 µg/mL (≈ 14.9 µM) in the assay on L6 and 3.41 µg/mL (≈ 11.3 µM) in the assay with Plasmodium falciparum. Also, the pIC50 in the assay with MV4-11 is less than 4.48.

As to `C[C@]12C=C3C(=O)OC(c4ccccc4)(c4ccccc4)C[C@@]3(OO1)OC2c1ccc(Cl)cc1` (stereo partly drawn), the IC50 with L6 was found to be 2.03 µg/mL (≈ 4.4 µM); with Plasmodium falciparum it was 9.88 µg/mL (≈ 21.4 µM). Besides, in the assay with MV4-11, the pIC50 is 5.44.

In the assay on MV4-11, `COc1cccc(C2C[C@]34OO[C@](C)(C=C3C(=O)O2)C(C)O4)c1` (stereo partly drawn) gave a pIC50 of 5.11.

Regarding `CC1O[C@]23CC(c4ccc(Cl)cc4)N(C(=O)OC(C)(C)C)C(=O)C2=C[C@@]1(C)OO3` (stereo partly drawn), the pIC50 in the assay on BALB/3T3 was 5.21; in the assay on A549, 5.14; with HCT-116, 5.14; in the assay with MV4-11, 5.98.

Consider `COc1ccc(C2C[C@]34OO[C@](C)(C=C3C(=O)O2)C(c2ccccc2)O4)cc1OC` (stereo partly drawn), for which the IC50 in the assay on L6 amounted to 0.52 µg/mL (≈ 1.27 µM); with Plasmodium falciparum, 3.28 µg/mL (≈ 7.99 µM). For the same compound, the pIC50 in the assay with BALB/3T3 is 5.00; with A549 it was less than 4.62; in the assay on HCT-116, 4.93; with MV4-11 it was 6.05.

The compound `C[C@]12C=C3C(=O)OC(c4ccc(C(F)(F)F)cc4)C[C@@]3(OO1)OC2c1ccc(Br)cc1` (stereo partly drawn) gave a pIC50 in the assay with MV4-11 of 5.26.

In turn, `COc1ccc(C2C[C@]34OO[C@](C)(C=C3C(=O)O2)C(C)O4)cc1OC` (stereo partly drawn) showed a negative logarithm of the IC50 (pIC50) in the assay with MV4-11 of 4.96.

As for `C[C@]12C=C3C(=O)OC(c4ccc(C(F)(F)F)cc4)C[C@@]3(OO1)OC2c1ccccc1` (stereo partly drawn), the pIC50 with BALB/3T3 is 5.05; with A549 it was 4.96; in the assay with HCT-116 it was 5.13; in the assay on MV4-11 it was 6.11.

The compound `COc1ccc(C2O[C@]34CC(c5ccccc5)CC(=O)C3=C[C@@]2(C)OO4)cc1` (stereo partly drawn) gave a pIC50 in the assay on MV4-11 of 5.19.

As for `COc1ccc(C2O[C@]34CC(c5ccc(OC)c(OC)c5)OC(=O)C3=C[C@@]2(C)OO4)cc1` (stereo partly drawn), the pIC50 in the assay with MV4-11 was 5.36. The pIC50 values of the last two compounds are within 0.2 log units of each other.

For `C[C@]12C=C3C(=O)OC(c4ccccc4)(c4ccccc4)C[C@@]3(OO1)OC2c1ccc([N+](=O)[O-])cc1` (stereo partly drawn), the IC50 in the assay on L6 came to 3.49 µg/mL (≈ 7.4 µM); in the assay with Plasmodium falciparum it was 5.25 µg/mL (≈ 11.1 µM). This compound gave a pIC50 in the assay on MV4-11 of 5.42.

Turning to `C[C@]12C=C3C(=O)OC(c4cccc(Cl)c4)C[C@@]3(OO1)OC2c1ccc([N+](=O)[O-])cc1` (stereo partly drawn), the outcome in assay [1], in assay [2] and in [3] was Active. This compound also had a pIC50 in the assay on MV4-11 of 5.41.

As to `CC1O[C@]23CC(c4ccc(F)cc4)OC(=O)C2=C[C@@]1(C)OO3` (stereo partly drawn), in the assay with MV4-11, the negative-log IC50 (pIC50) was 5.16.

Turning to `C[C@]12C=C3C(=O)OC(c4ccc(Cl)cc4)C[C@@]3(OO1)OC2c1ccc([N+](=O)[O-])cc1` (stereo partly drawn), the outcome in [1], in [2] and in assay [3] was Active. The pIC50 with BALB/3T3 is 5.09; with A549, 5.08; in the assay on HCT-116 it was 5.13; in the assay on MV4-11, 6.23.

`C[C@]12C=C3C(=O)OC(c4ccc(Cl)cc4)C[C@@]3(OO1)OC2c1ccc(Br)cc1` (stereo partly drawn): in the assay on MV4-11, the pIC50 was 5.38.

With `COc1ccc(C2O[C@]34CC(c5ccc(F)cc5)OC(=O)C3=C[C@@]2(C)OO4)cc1` (stereo partly drawn), the IC50 in the assay on L6 came out at 0.5 µg/mL (≈ 1.26 µM); in the assay on Plasmodium falciparum, 1.68 µg/mL (≈ 4.22 µM). Besides, the pIC50 is 5.04 in the assay with BALB/3T3, 4.93 with A549, 5.09 in the assay with HCT-116 and 6.24 in the assay with MV4-11.

For the compound `COC(=O)c1ccc(C2O[C@]34CC(c5ccccc5)(c5ccccc5)OC(=O)C3=C[C@@]2(C)OO4)cc1` (stereo partly drawn), the concentration for half-maximal inhibition (IC50) in the assay on L6 stood at 1.67 µg/mL (≈ 3.45 µM); with Plasmodium falciparum it was 5.62 µg/mL (≈ 11.6 µM). Also, the pIC50 with MV4-11 was 5.52.

With `COc1ccc(C2O[C@]34CC(c5ccc(Cl)cc5)N(C(=O)OC(C)(C)C)C(=O)C3=C[C@@]2(C)OO4)cc1` (stereo partly drawn), the pIC50 in the assay on BALB/3T3 was 5.16; in the assay on A549, 5.20; with HCT-116 it was 5.25; with MV4-11 it was 6.18.

Consider `C[C@]12C=C3C(=O)OC(c4ccccc4Br)C[C@@]3(OO1)OC2c1ccc([N+](=O)[O-])cc1` (stereo partly drawn), for which the pIC50 in the assay on BALB/3T3 is 5.12; in the assay with A549 it was 4.94; with HCT-116 it was 5.15; in the assay with MV4-11 it was 6.08.

With `CC1O[C@]23CC(c4ccc(Br)cc4)OC(=O)C2=C[C@@]1(C)OO3` (stereo partly drawn), the pIC50 with BALB/3T3 was 4.92; in the assay with A549, 4.89; in the assay with HCT-116, 5.04; in the assay with MV4-11, 6.01.

In turn, `C[C@]12C=C3C(=O)CCC[C@@]3(OO1)OC2c1ccc([N+](=O)[O-])cc1` (stereo partly drawn) showed a pIC50 with MV4-11 of less than 4.51.

As for `C[C@]12C=C3C(=O)CC(c4ccccc4)C[C@@]3(OO1)OC2c1ccc([N+](=O)[O-])cc1` (stereo partly drawn), the IC50 in the assay with L6 stood at 5.6 µg/mL (≈ 14.2 µM); in the assay with Plasmodium falciparum it was 3.1 µg/mL (≈ 7.88 µM). Further, the negative logarithm of the IC50 (pIC50) in the assay with MV4-11 was 5.18.

`CC1O[C@]23CC(c4cccc(Cl)c4)OC(=O)C2=C[C@@]1(C)OO3` (stereo partly drawn) had a pIC50 in the assay with MV4-11 of 5.14.

Take `CC1O[C@]23CC(c4ccc(C(F)(F)F)cc4)OC(=O)C2=C[C@@]1(C)OO3` (stereo partly drawn): the pIC50 in the assay on BALB/3T3 was 4.90; in the assay with A549, 4.86; in the assay on HCT-116, 5.02; in the assay on MV4-11, 6.05.

By IC50 is commonly meant the concentration that gives 50% inhibition. A higher IC50 goes with weaker potency in that assay. For orientation: pIC50 means −log10 of the IC50, conventionally taken in molar units.
